Reference: ChEMBL document CHEMBL1137668, “Activities of several classes of acyclic nucleoside phosphonates against camelpox virus replication in different cell culture models” (Antimicrob Agents Chemother, 2007)
Activity calls are given as the source filed them. The rule behind the calls is not given here.

Assays:
Camelpox virus [1] = experiment: Antiviral activity against Camelpox virus CML1 infected in HEL299 cells assessed as inhibition of virus-induced cytopathic effect after 6 days by Giemsa staining; type: functional, organism-based; settings: CML1, HEL 299, 144 h
Camelpox virus [2] = experiment: Antiviral activity against Camelpox virus CML14 infected in HEL299 cells assessed as inhibition of virus-induced cytopathic effect after 6 days by Giemsa staining; type: functional, organism-based; settings: CML14, HEL 299, 144 h
[3] = Cytotoxicity against HEL299 cells after 4 days by Z1 Coulter counting analysis; type: cell-based, HEL 299; settings: human, HEL299 cells
Summary of the method: (§1)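 Cell growth inhibition: HEL cells were seeded at 3.5 × 10³ per well and PHKs at 5 × 10³ per well. Serial dilutions were added in duplicate after 1 day (HEL) or 3 days (PHK). After 4 days with compound, cells were trypsinized and counted with a Coulter counter (8 μm lower limit). CC50 is the concentration reducing growth by 50%, mean ± SD of at least two experiments.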

[4] = Selectivity index, ratio of CC50 for HEL299 cells to EC50 for Camelpox virus CML1 infected in HEL299 cells; type: toxicity, cell-based, HEL 299; settings: human, HEL299 cells; read-out: Ratio CC50/IC50
[5] = Selectivity index, ratio of CC50 for HEL299 cells to EC50 for Camelpox virus CML14 infected in HEL299 cells; type: toxicity, cell-based, HEL 299; settings: human, HEL299 cells; read-out: Ratio CC50/IC50
Camelpox virus [6] = experiment: Antiviral activity against Camelpox virus CML1 infected in human PHK assessed as inhibition of virus-induced cytopathic effect after 6 days by Giemsa staining; type: functional, organism-based; settings: CML1, 144 h
Camelpox virus [7] = experiment: Antiviral activity against Camelpox virus CML14 infected in human PHK assessed as inhibition of virus-induced cytopathic effect after 6 days by Giemsa staining; type: functional, organism-based; settings: CML14, 144 h
[8] = Cytotoxicity against human PHK after 4 days by Z1 Coulter counting analysis; settings: PHK cells; summary of the method: as §1
[9] = Selectivity index, ratio of CC50 for human PHK to EC50 for Camelpox virus CML1 infected in human PHK
[10] = Selectivity index, ratio of CC50 for human PHK to EC50 for Camelpox virus CML14 infected in human PHK
Camelpox virus [11] = experiment: Antiviral activity against Camelpox virus CML1 infected in HEL299 cells assessed as reduction in viral titer after 6 days postinfection by virus yield reduction assay; type: functional; settings: for EC99: CML1, HEL 299, 144 h; for Activity: HEL 299
Camelpox virus [12] = experiment: Antiviral activity against Camelpox virus CML14 infected in HEL299 cells assessed as reduction in viral titer after 6 days postinfection by virus yield reduction assay; type: functional; settings: for EC99: CML14, HEL 299, 144 h; for Activity: HEL 299
Camelpox virus [13] = experiment: Antiviral activity against Camelpox virus CML1 infected in human PHK assessed as reduction in viral titer after 6 days postinfection by virus yield reduction assay; type: functional; settings: for EC99: CML1, 144 h
Camelpox virus [14] = experiment: Antiviral activity against Camelpox virus CML14 infected in human PHK assessed as reduction in viral titer after 6 days postinfection by virus yield reduction assay; type: functional; settings: for EC99: CML14, 144 h
Camelpox virus [15] = experiment: Antiviral activity against Camelpox virus CML1 infected in differentiated human PHK raft culture assessed as reduction in viral titer determined in HEL299 cells treated after 7 days postinfection by virus yield reduction assay; type: functional; settings: CML1, HEL 299, 168 h
Camelpox virus [16] = experiment: Antiviral activity against Camelpox virus CML1 infected in HEL299 cells assessed as suppression of viral replication at 73 uM after 6 days postinfection by virus yield reduction assay; type: functional, organism-based; settings: HEL 299
Camelpox virus [17] = experiment: Antiviral activity against Camelpox virus CML14 infected in HEL299 cells assessed as suppression of viral replication at 73 uM after 6 days postinfection by virus yield reduction assay; type: functional, organism-based; settings: HEL 299
Camelpox virus [18] = experiment: Antiviral activity against Camelpox virus CML1 infected in human PHK assessed as suppression of viral replication at 73 uM after 6 days postinfection by virus yield reduction assay; type: functional, organism-based
Camelpox virus [19] = experiment: Antiviral activity against Camelpox virus CML14 infected in human PHK assessed as suppression of viral replication at 73 uM after 6 days postinfection by virus yield reduction assay; type: functional, organism-based
[20] = Cytotoxicity against differentiated epithelium of human PHK raft culture at 76 uM after 4 days by Z1 Coulter counting analysis; settings: 96 h
Camelpox virus [21] = experiment: Antiviral activity against Camelpox virus CML1 infected in human PHK raft culture assessed as complete protection of differentiated cells against viral replication at 72 uM after 7 days postinfection; type: functional, organism-based
Camelpox virus [22] = experiment: Antiviral activity against Camelpox virus CML1 infected in HEL299 cells assessed as inhibition of viral replication at 5 to 13 uM after 6 days postinfection by virus yield reduction assay; type: functional, HEL 299; set-up: scale not given: the % may be the effect or the level left
Camelpox virus [23] = experiment: Antiviral activity against Camelpox virus CML14 infected in HEL299 cells assessed as inhibition of viral replication at 5 to 13 uM after 6 days postinfection by virus yield reduction assay; type: functional, HEL 299; set-up: scale not given: the % may be the effect or the level left
Camelpox virus [24] = experiment: Antiviral activity against Camelpox virus CML1 infected in human PHK assessed as inhibition of viral replication at 5 to 13 uM after 6 days postinfection by virus yield reduction assay; type: functional; set-up: scale not given: the % may be the effect or the level left
Camelpox virus [25] = experiment: Antiviral activity against Camelpox virus CML14 infected in human PHK assessed as inhibition of viral replication at 5 to 13 uM after 6 days postinfection by virus yield reduction assay; type: functional; set-up: scale not given: the % may be the effect or the level left
Camelpox virus [26] = experiment: Antiviral activity against Camelpox virus CML1-induced cytopathic effect in human PHK raft culture assessed as full protection of differentiated epithelium at 164uM treated after 7 days postinfection; type: functional, organism-based
Camelpox virus [27] = experiment: Antiviral activity against Camelpox virus CML1 infected in differentiated human PHK raft culture assessed as inhibition of viral replication at 6 uM treated after 7 days postinfection by virus yield reduction assay; type: functional, organism-based
Camelpox virus [28] = experiment: Antiviral activity against Camelpox virus CML1-induced cytopathic effect in human PHK raft culture assessed as full protection of differentiated epithelium at 65 uM treated after 7 days postinfection; type: functional, organism-based
Camelpox virus [29] = experiment: Antiviral activity against Camelpox virus CML1 infected in human PHK epithelial raft culture assessed as inhibition of virus-induced cytopathic effect at 1.8 uM after 7 days postinfection; type: functional, organism-based
Camelpox virus [30] = experiment: Antiviral activity against Camelpox virus CML1 infected in human PHK raft culture assessed as inhibition of virus-induced cytopathic effect at 7 uM treated after 7 days postinfection; type: functional, organism-based
Camelpox virus [31] = experiment: Antiviral activity against Camelpox virus CML1 infected in human PHK raft culture assessed as inhibition of virus-induced cytopathic effect at 18 uM treated after 7 days postinfection; type: functional, organism-based
[32] = Cytotoxicity against differentiated epithelium of human PHK raft culture at 5 ug/ml after 4 days by Z1 Coulter counting analysis; settings: 96 h

Row | Structure (SMILES) | EC50 (Camelpox virus [1]) [µM] | EC50 (Camelpox virus [2]) [µM] | CC50 at 96 h [3] [µM] | selectivity ratio [4] | selectivity ratio [5] | EC50 (Camelpox virus [6]) [µM] | EC50 (Camelpox virus [7]) [µM] | CC50 at 96 h [8] [µM] | Ratio CC50/IC50 [9] | Ratio CC50/IC50 [10] | EC99 (Camelpox virus [11]) [µM] | Activity (Camelpox virus [11]) | EC99 (Camelpox virus [12]) [µM] | Activity (Camelpox virus [12]) | Activity (Camelpox virus [13]) | Activity (Camelpox virus [14]) | EC99 (Camelpox virus [14]) [µM] | EC99 (Camelpox virus [15]) [µM] | other results
1 | C[C@H](COC1=CC(N)N(O)C(N)=N1)OCP(=O)(O)O (stereo partly drawn) | 1.6 | 2 | 162 | 99 | 82 | 3.9 | 4.6 | 5 | 1 | 1 | 9.5 | Dose-dependent effect | 9.5 | Dose-dependent effect | Dose-dependent effect | Dose-dependent effect | 9.5 | 5 | EC99 (Camelpox virus [13]): 9.5 µM
2 | Nc1ncnc(=O)n1C[C@H]1COP(=O)(O)CO1 | 4.3 | 3 | 143 | 33 | 48 | 18 | 14.8 | 34 | 2 | 2 | – | Dose-dependent effect | – | Dose-dependent effect | Dose-dependent effect | Dose-dependent effect | – | 67 | Activity (Camelpox virus [16]): Active; Activity (Camelpox virus [17]): Active; Activity (Camelpox virus [18]): Active; Activity (Camelpox virus [19]): Active; Activity [20]: Non-toxic; Activity (Camelpox virus [21]): Active
3 | Nc1nccc2c1ncn2C[C@@H](CO)OCP(=O)(O)O | 1.5 | 1.7 | 30 | 20 | 18 | 3.1 | 2.1 | 0.3 | 0.1 | 0.1 | – | Dose-dependent effect | – | Dose-dependent effect | Dose-dependent effect | Dose-dependent effect | – | – | Activity (Camelpox virus [22]): 99%; Activity (Camelpox virus [23]): 99%; Activity (Camelpox virus [24]): 99%; Activity (Camelpox virus [25]): 99%
4 | Nc1ccn(C[C@H]2COP(=O)(O)CO2)c(=O)n1 [CYCLIC CIDOFOVIR] | 6.1 | 8.8 | 335 | 55 | 38 | 7.2 | 9.1 | 17 | 2 | 2 | 64 | Dose-dependent effect | – | Dose-dependent effect | Dose-dependent effect | Dose-dependent effect | – | 38 | EC99 (Camelpox virus [13]): 59 µM; Activity (Camelpox virus [26]): Active
5 | Nc1ncnc2c1ncn2C[C@@H](CO)OCP(=O)(O)O | 0.5 | 0.5 | 32 | 66 | 60 | 1 | 1.4 | 1 | 1 | 1 | – | Dose-dependent effect | 1 | Dose-dependent effect | Dose-dependent effect | Dose-dependent effect | 2 | – | –
6 | Nc1nc(N)c2ncn(C[C@@H](CO)OCP(=O)(O)O)c2n1 | 0.2 | 0.6 | 45 | 249 | 70 | 0.8 | 1.2 | 2 | 2 | 1 | – | Dose-dependent effect | 1 | Dose-dependent effect | Dose-dependent effect | Dose-dependent effect | 2 | – | Activity (Camelpox virus [27]): Active
7 | Nc1ccn(C[C@@H](CO)OCP(=O)(O)O)c(=O)n1.O.O [CIDOFOVIR] | 8.2 | 6.6 | 192 | 23 | 29 | 5.3 | 8.8 | 7 | 1 | 1 | 58 | Dose-dependent effect | – | Dose-dependent effect | Dose-dependent effect | Dose-dependent effect | – | 6 | EC99 (Camelpox virus [13]): 16 µM; Activity (Camelpox virus [28]): Active
8 | CC(C)(C)C(=O)OCOP(=O)(COC(CO)Cn1cnc(N)nc1=O)OCOC(=O)C(C)(C)C (stereo not drawn) | 0.02 | 0.02 | 5 | 250 | 250 | 0.6 | 0.3 | 1 | 2 | 4 | – | Dose-dependent effect | – | – | – | – | – | – | –
9 | Nc1ncn(C[C@@H](CO)OCP(=O)(O)O)c(=O)n1 | 12.3 | 12 | 550 | 45 | 46 | 14.8 | 9.7 | 71 | 5 | 7 | – | Dose-dependent effect | – | Dose-dependent effect | Dose-dependent effect | Dose-dependent effect | – | 16 | Activity (Camelpox virus [16]): Active; Activity (Camelpox virus [17]): Active; Activity (Camelpox virus [18]): Active; Activity (Camelpox virus [19]): Active; Activity (Camelpox virus [29]): inactive; Activity (Camelpox virus [30]): inactive; Activity (Camelpox virus [31]): inactive; Activity [32]: Toxic
10 | Nc1ncnc2c1ncn2C[C@H]1COP(=O)(O)CO1 | 0.2 | 0.1 | 63 | 393 | 441 | 1.6 | 3.1 | 3 | 2 | 1 | 3 | Dose-dependent effect | 2 | Dose-dependent effect | Dose-dependent effect | Dose-dependent effect | 6 | – | –
11 | Nc1nc(NCS(=O)(=O)O)c2ncn(CCOCP(=O)(O)O)c2n1 | 1.9 | 1.9 | 2 | 1 | 1 | 3.7 | 4.9 | 0.1 | 0.03 | 0.03 | – | – | – | – | – | – | – | – | –
12 | Nc1nc2c(ncn2CCOCP(=O)(O)O)c(=O)[nH]1 [GS-438] | 3.3 | 5.5 | 1 | 0.3 | 0.2 | 2.9 | 4.4 | 0.3 | 0.1 | 0.1 | – | – | – | – | – | – | – | – | –
